Activity calls are given as the source filed them. The calls are words filed in the database; no cut-off is given here.
Columns and labels:
AmpC (Escherichia coli) [1] = target: AmpC (Escherichia coli) (UniProt Q83TT7); experiment: Inhibition of Escherichia coli AmpC assessed as induction of protein unfolding measured by trypsin mediated degradation of compound-AmpC enzyme complex at 100 uM after 4 hrs by gel electrophoresis
Procedure, shortened: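 AmpC (0.5 μM) was preincubated 5 min with or without 100 μM aggregator in 50 mM KPi, pH 7.0, 1% DMSO final. Trypsin (0.01 or 0.025 mg/mL) was then added, and digestion ran at room temperature for 0, 15, 30 min, 1 h or 4 h. Samples were boiled in DTT-containing loading buffer and the AmpC band was followed by SDS-PAGE.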

AmpC (Escherichia coli) [2] = target: AmpC (Escherichia coli) (UniProt Q83TT7); experiment: Inhibition of Escherichia coli AmpC assessed as induction of protein unfolding measured by trypsin mediated degradation of compound-AmpC enzyme complex at 250 uM after 15 mins by gel electrophoresis
Procedure, shortened: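 AmpC β-lactamase (0.5 μM) in 50 mM KPi, pH 7.0, with or without aggregator at 250 μM (1% DMSO final). Trypsin (0.01 or 0.025 mg/mL) added after 5 min. Digestion ran at room temperature for 0 min to 4 h. Samples were boiled 2 min in DTT-containing loading buffer, run on SDS-PAGE, and the β-lactamase band was scored against compound-free enzyme.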

Chain of AmpC (Escherichia coli) (Q83TT7 as listed by the source): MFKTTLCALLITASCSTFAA

Row | SMILES | Activity (AmpC (Escherichia coli) [1]) | Activity (AmpC (Escherichia coli) [2])
1 | CCCCCCNC(=O)Nc1ccc(S(=O)(=O)Nc2ccc(CCNC[C@H](O)COc3ccc(O)cc3)cc2)cc1 | Active | 
2 | Nc1c(/N=N/c2ccc(-c3ccc(/N=N/c4cc(S(=O)(=O)O)c5ccccc5c4N)cc3)cc2)cc(S(=O)(=O)O)c2ccccc12 |  | Active
3 | COC(=O)C1=C(C)NC(C)=C(C(=O)OCCN(C)Cc2ccccc2)C1c1cccc([N+](=O)[O-])c1 (stereo not drawn) |  | Active

From ChEMBL document CHEMBL1153954, “Promiscuous aggregate-based inhibitors promote enzyme unfolding” (J Med Chem, 2009)
